The nature of data set [1]: Cytotoxicity against human U937 cells assessed as cell death after 72 hrs by sulforhodamine B assay. The note with it: U-937, 72 h. (The SRB assay estimates cell density from bound dye.)
Data set [2] in a line: Metabolic stability in rat liver microsomes at 10 uM after 3 hrs by LC/MS analysis. The data set is classed as ADME. The settings on record: read-out: Stability. For orientation: Liver microsomes are a subcellular fraction often used to study metabolism.
In data set [3] the test system is Mus musculus. The experiment in a line: Toxicity in C57BL/6 mouse at 200 mg/kg, ip measured over 24 hrs. The data set is classed as organism-based. Further details: dose 200 mg/kg, route intraperitoneal; call rule not given here. The note with it: in vivo. A digest of the protocol: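 Tolerability: C57BL/6 mice aged 8-10 weeks, n = 3 per cohort, given a single 200 mg/kg i.p. dose formulated at 5 mg/mL in 200 mg/mL HPβCD, pH 5.5. Signs classed as excitatory or depressive and graded mild to severe.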

Data set [4] can be described thus: Metal chelating activity of the compound assessed as zinc complex formation after 5 mins by EGTA fluorescence titration Assay. In kind it is physicochemical.
For data set [5], the target named is T1, Caspase-3/Caspase-7 (Homo sapiens) (UniProt P42574+P55210). Kind of data set: Activation of Caspase 3/7 in human U937 cells assessed as cleavage of Ac-DEVD-AFC at 30 uM after 16 hrs by fluorescence assay relative to control. The data set is classed as cell-based. The settings on record: U-937.
Data set [6] deals with U-937. Kind of data set: Induction of apoptosis in human U937 cells assessed as early apoptotic cells at 50 uM after 12 hrs by annexin V-FITC/propidium iodide staining-based flow cytometric analysis (reference value: 2%). In kind it is functional. Background: In flow cytometry, cells or beads pass a laser one at a time.
Data set [7] deals with U-937. The experiment in a line: Induction of apoptosis in human U937 cells assessed as late apoptotic cells at 50 uM after 12 hrs by annexin V-FITC/propidium iodide staining-based flow cytometric analysis (reference value: 2%). The data set is classed as functional.
Data set [8] relates to U-937. The experiment in a line: Induction of apoptosis in human U937 cells assessed as necrotic cells at 50 uM after 12 hrs by annexin V-FITC/propidium iodide staining-based flow cytometric analysis relative to control. The data set is classed as functional.
Data set [9] relates to U-937. The experiment in a line: Induction of apoptosis in human U937 cells assessed as viable cells at 50 uM after 12 hrs by annexin V-FITC/propidium iodide staining-based flow cytometric analysis (reference value: 96%). The note with it: U-937, 12 h, read-out: Activity. In kind it is functional.
The next data set has as its system Jurkat. The experiment in a line: Cytotoxicity against human Jurkat cells assessed as cell death after 72 hrs by sulforhodamine B assay. In kind it is functional, cell-based. The essentials:
(§1)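 Jurkat plated at 25,000 cells/well; GL-1 and EL4 at 15,000 cells/well. Nine half-log doses, 0.01–100 µM, in triplicate. SRB staining after TCA fixation, absorbance 510 nm. Percent death normalized to a positive death control (100%) and DMSO (0%). Logistic fit gives IC50, mean of three experiments ± s.e.m.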

The nature of data set [10]: Cytotoxicity against dog GL1 cells assessed as cell death after 72 hrs by sulforhodamine B assay. The data set is classed as functional, cell-based. The settings on record: Canis lupus familiaris. A digest of the protocol: as §1
The nature of data set [11]: Cytotoxicity against dog OSW cells assessed as cell death after 72 hrs by sulforhodamine B assay. The data set is classed as functional, cell-based. The note with it: Canis lupus familiaris.
A further data set has as its system EL4. The experiment in a line: Cytotoxicity against mouse EL4 cells assessed as cell death after 72 hrs by sulforhodamine B assay. The data set is classed as functional, cell-based. The settings on record: EL4, 72 h. A digest of the protocol: as §1
Data set [12] relates to Serum. The experiment in a line: Drug uptake in C57/BL6 mouse serum at 25 mg/kg, iv measured after 8 hrs by LC/MS/MS analysis. The data set is classed as ADME, organism-based. Further details: dose 25 mg/kg, route intravenous. The settings on record: in vivo. The essentials:
(§2)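 Mouse PK: C57/BL6 mice, n = 2 per cohort per time point, 25 mg/kg given by tail vein injection or oral gavage; formulated at 5 mg/mL in 200 mg/mL HPβCD, pH 5.5. Mice sacrificed at set times, blood collected, EDTA plasma frozen at -80°C. Levels measured by LC/MS/MS (Polar-RP column, formic acid/methanol gradient, negative ESI) against an internal standard.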

In data set [13] the test system is Mus musculus. The experiment in a line: Elimination half life in C57/BL6 mouse at 25 mg/kg, iv and po by LC/MS/MS analysis. The data set is classed as ADME, organism-based. Further details: dose 25 mg/kg, route oral. The settings on record: in vivo.
A short description of data set [14]: AUC in C57/BL6 mouse at 25 mg/kg, iv by LC/MS/MS analysis. The data set is classed as ADME, organism-based. Further details: dose 25 mg/kg, route intravenous. The settings on record: plasma.
Data set [15] in a line: AUC in C57/BL6 mouse at 25 mg/kg, po by LC/MS/MS analysis. The settings on record: plasma. In kind it is ADME, organism-based. Further details: dose 25 mg/kg, route oral.
The nature of data set [16]: Oral bioavailability in C57/BL6 mouse at 25 mg/kg by LC/MS/MS analysis. The note with it: in vivo. The data set is classed as ADME, organism-based.
Another data set concerns Liver microsome. The experiment in a line: Drug metabolism in rat liver microsomes assessed as formation of N-dealkylated, dihydroxylated and multiple monooxygenated products at 10 uM after 3 hrs by LC/MS analysis. The data set is classed as ADME.
Data set [17] can be described thus: Elimination half life in dog at 1 mg/kg, iv. In kind it is ADME, organism-based, Canis lupus familiaris. Further details: dose 1 mg/kg, route intravenous. The settings on record: in vivo, read-out: beta t1/2 (converted).
Data set [18] deals with Serum. Kind of data set: Drug uptake in C57/BL6 mouse serum at 25 mg/kg, iv measured after 5 to 6 hrs by LC/MS/MS analysis. The data set is classed as ADME, organism-based. Further details: dose 25 mg/kg, route intravenous. The settings on record: in vivo. The essentials:
as §2

Data set [19] deals with T1, Caspase-3/Caspase-7 (Homo sapiens). Kind of data set: Activation of Caspase 3/7 in human U937 cells assessed as cleavage of Ac-DEVD-AFC at 1 uM after 16 hrs by fluorescence assay relative to control. In kind it is cell-based. The settings on record: U-937. The essentials:
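U-937 cells, 50,000/well in phenol red-free RPMI-1640 with 10% FBS, preincubated 15 h at 37°C. Compound added from a 3x solution in media and tested in six wells. Lysis/caspase buffer contains 20 µM Ac-DEVD-AFC. […] 16 h slopes normalized to 0 h (0%) and staurosporine 16 h (100%).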

SMILES strings stand for the structures.

T1 sequence (P42574 whole entry, looked up): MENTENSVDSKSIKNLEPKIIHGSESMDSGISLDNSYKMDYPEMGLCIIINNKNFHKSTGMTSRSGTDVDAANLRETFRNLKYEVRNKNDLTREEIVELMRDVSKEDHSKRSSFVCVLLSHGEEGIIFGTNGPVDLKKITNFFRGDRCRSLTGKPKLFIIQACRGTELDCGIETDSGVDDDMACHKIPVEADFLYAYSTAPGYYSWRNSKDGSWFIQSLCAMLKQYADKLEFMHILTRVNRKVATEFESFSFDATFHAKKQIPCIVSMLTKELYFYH
T1 sequence (P55210 whole entry, looked up): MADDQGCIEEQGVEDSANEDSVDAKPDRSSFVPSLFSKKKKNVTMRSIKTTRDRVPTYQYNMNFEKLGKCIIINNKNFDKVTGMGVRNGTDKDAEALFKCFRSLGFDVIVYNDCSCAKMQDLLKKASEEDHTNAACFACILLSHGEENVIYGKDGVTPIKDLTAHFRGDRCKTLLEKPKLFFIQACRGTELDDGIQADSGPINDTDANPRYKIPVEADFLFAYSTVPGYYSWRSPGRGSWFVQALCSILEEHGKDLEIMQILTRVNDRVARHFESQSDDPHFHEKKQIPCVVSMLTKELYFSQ

On to `C=CCc1cccc(/C=N/NC(=O)CN2CCN(C(=O)c3ccc(F)cc3)CC2)c1O`, for which the IC50 in data set [1] was found to be 10.2 µM; in the data set on Jurkat, 4 µM; in data set [10] it was 3 µM; in data set [11], 9.3 µM; in the data set on EL4 it was 6.5 µM. For the same compound, the remaining at 3 h, 10 µM in [2] is 86%. In addition, the Activity result in the data set with Mus musculus [3] is “Non-toxic”; in data set [5], 64%; with U-937 [6], 27%; with U-937 [7], 22%; in the data set on U-937 [8], 2%. The Kd in data set [4] was determined as 0.00146 µM. In addition, the viability at 50 µM with U-937 [9] stood at 49%. The Drug uptake result with Serum [12] was “Active”. Also, the “beta t1/2” value with Mus musculus [13] worked out at 1.49 h. The values for the AUC in data set [14] and in data set [15] were 6040 ng·h/mL and 1540 ng·h/mL, respectively. Also, the bioavailability in data set [16] was 25.6%.
Turning to `C=CCc1cccc(/C=N/NC(=O)CN2CCN(Cc3ccccc3)CC2)c1O` [PAC-1], the IC50 came to 10.2 µM in data set [1]; 4.4 µM with Jurkat; 3 µM in [10]; 10 µM in data set [11]; 6.5 µM in the data set on EL4. In addition, in [2], the remaining at 3 h, 10 µM is 38%. Further, in the data set with Liver microsome, the Drug metabolism entry is given as “metabolite_detected”. Also, the Activity entry in the data set with Mus musculus [3] was “Toxic”; in data set [5] it was 87%; in the data set with U-937 [6] it was 22%; in the data set with U-937 [7], 19%; in the data set with U-937 [8], 5%. Further, the half-life in [17] was 2.1 h. For the same compound, the dissociation constant (Kd) in data set [4] worked out at 0.00128 µM. For the same compound, in the data set with U-937 [9], the viability at 50 µM was 54%. The Drug uptake result in the data set on Serum [18] was “Not Active”. For the same compound, the “beta t1/2” value in the data set on Mus musculus [13] was found to be 0.41 h. Further, the AUC is 3510 ng·h/mL in [14] and 527 ng·h/mL in [15]. Also, the bioavailability in [16] came out at 15.1%.
Regarding `CN[C@@H]1C[C@H]2O[C@@](C)([C@@H]1OC)n1c3ccccc3c3c4c(c5c6ccccc6n2c5c31)C(=O)NC4`, in [19], the Activity was determined as 100%.
Take `C=CCc1cc(F)cc(/C=N/NC(=O)CN2CCN(C(=O)c3ccccc3)CC2)c1O`: the IC50 worked out at 8.6 µM in [1]; 4.1 µM in the data set with Jurkat; 3.4 µM in data set [10]; 10 µM in data set [11]; 7.3 µM with EL4. Moreover, the remaining at 3 h, 10 µM in [2] was determined as 93%. For the same compound, the Activity entry is “Non-toxic” in the data set on Mus musculus [3]; 67% in data set [5]; 20% with U-937 [6]; 19% in the data set on U-937 [7]; 7% in the data set with U-937 [8]. Also, in data set [4], the Kd was found to be 0.00107 µM. Besides, in the data set with U-937 [9], the viability at 50 µM is 54%. In addition, the Drug uptake result with Serum [12] is “Active”. In the data set with Mus musculus [13], the “beta t1/2” value stood at 2.008 h. The AUC was 4850 ng·h/mL in data set [14] and 428 ng·h/mL in data set [15]. In addition, in [16], the bioavailability stood at 8.5%.
On to `C=CCc1cccc(/C=N/NC(=O)CN2CCN(Cc3ccc(S(N)(=O)=O)cc3)CC2)c1O`, for which, in data set [2], the remaining at 3 h, 10 µM was 84%. The Drug uptake result with Serum [18] is recorded as “Not Active”.

For orientation: IC50 means the concentration that gives 50% inhibition. As usually defined, the Kd is the free concentration of one partner at which half of the binding sites on the other are occupied at equilibrium, for simple one-to-one binding. A word on the AUC: it is the area under the concentration-time curve, a measure of exposure. As usually defined, the bioavailability is dose-corrected exposure relative to a reference, in per cent.
